Results published in ChEMBL document CHEMBL5653631, “A Potent and Selective ULK1 Inhibitor Suppresses Autophagy and Sensitizes Cancer Cells to Nutrient Stress” (iScience, 2018).
Values belong to the compound of their own block, whether it stands above or below them.

Columns and labels:
[1] = biological target: Ribosomal protein S6 kinase alpha-2 (Homo sapiens) (UniProt Q15349); experiment: Inhibition of human recombinant RSK3 at 500 nM in presence of ATP by radiometric assay relative to control
[2] = biological target: cAMP-dependent protein kinase catalytic subunit beta (Homo sapiens) (UniProt P22694); experiment: Inhibition of human recombinant PKACbeta at 500 nM in presence of ATP by radiometric assay relative to control
[3] = biological target: Serine/threonine-protein kinase 26 (Homo sapiens) (UniProt Q9P289); experiment: Inhibition of human recombinant MST4 at 500 nM related to control ULK1
[4] = biological target: T1, Calcium/calmodulin-dependent protein kinase type IV (Homo sapiens) (UniProt Q16566); experiment: Inhibition of human recombinant CaMK4 at 500 nM in presence of ATP by radiometric assay relative to control
T1 sequence (whole entry): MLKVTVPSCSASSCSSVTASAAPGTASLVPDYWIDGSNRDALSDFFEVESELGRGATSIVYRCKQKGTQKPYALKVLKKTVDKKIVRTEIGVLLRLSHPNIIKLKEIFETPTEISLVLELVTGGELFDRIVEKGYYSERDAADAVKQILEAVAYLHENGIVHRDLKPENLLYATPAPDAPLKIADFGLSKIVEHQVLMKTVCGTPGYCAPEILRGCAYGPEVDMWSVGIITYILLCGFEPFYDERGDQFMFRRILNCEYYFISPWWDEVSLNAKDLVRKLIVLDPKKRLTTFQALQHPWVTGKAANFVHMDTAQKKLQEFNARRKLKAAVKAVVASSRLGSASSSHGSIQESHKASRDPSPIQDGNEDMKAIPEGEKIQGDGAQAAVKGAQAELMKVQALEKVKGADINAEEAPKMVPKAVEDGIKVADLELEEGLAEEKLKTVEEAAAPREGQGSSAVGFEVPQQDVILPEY

[5] = biological target: Ribosomal protein S6 kinase alpha-3 (Homo sapiens) (UniProt P51812); experiment: Inhibition of human recombinant RSK2 at 500 nM related to control ULK1
[6] = biological target: T2, Serine/threonine-protein kinase Nek9 (Homo sapiens) (UniProt Q8TD19); experiment: Inhibition of human recombinant NEK9 at 40 nM in presence of ATP by radiometric assay relative to control
T2 sequence (whole entry): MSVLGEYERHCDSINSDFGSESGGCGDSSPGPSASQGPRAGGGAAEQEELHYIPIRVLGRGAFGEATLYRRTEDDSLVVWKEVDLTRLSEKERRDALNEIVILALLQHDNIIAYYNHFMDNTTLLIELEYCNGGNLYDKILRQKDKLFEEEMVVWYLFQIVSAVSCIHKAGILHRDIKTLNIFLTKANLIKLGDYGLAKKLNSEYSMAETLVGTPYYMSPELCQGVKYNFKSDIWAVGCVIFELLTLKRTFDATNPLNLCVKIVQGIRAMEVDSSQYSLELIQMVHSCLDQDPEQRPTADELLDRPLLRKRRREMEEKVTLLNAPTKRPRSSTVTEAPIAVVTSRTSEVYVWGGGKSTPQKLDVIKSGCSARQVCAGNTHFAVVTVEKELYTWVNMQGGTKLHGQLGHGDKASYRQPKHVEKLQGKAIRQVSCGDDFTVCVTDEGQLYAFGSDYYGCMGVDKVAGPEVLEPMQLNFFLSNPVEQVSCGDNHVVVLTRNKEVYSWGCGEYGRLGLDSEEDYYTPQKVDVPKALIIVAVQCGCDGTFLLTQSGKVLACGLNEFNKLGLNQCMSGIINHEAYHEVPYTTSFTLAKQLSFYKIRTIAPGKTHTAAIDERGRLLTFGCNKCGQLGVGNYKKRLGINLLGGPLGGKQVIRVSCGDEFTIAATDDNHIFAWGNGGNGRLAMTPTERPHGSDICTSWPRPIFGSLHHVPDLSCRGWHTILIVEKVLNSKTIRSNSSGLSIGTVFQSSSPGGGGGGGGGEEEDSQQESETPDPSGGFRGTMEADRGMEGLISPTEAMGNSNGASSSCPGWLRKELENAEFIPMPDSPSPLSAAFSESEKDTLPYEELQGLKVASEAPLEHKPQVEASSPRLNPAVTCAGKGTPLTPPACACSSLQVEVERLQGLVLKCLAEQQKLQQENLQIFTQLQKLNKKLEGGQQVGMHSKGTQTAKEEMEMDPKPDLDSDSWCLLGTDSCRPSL

[7] = biological target: Serine/threonine-protein kinase mTOR (Homo sapiens) (UniProt P42345); experiment: Inhibition of human recombinant FRAP at 40 nM in presence of ATP by radiometric assay relative to control
[8] = biological target: Glycogen synthase kinase-3 alpha (Homo sapiens) (UniProt P49840); experiment: Inhibition of human recombinant GSK3A at 40 nM in presence of ATP by radiometric assay relative to control
[9] = biological target: Transient receptor potential cation channel subfamily M member 7 (Homo sapiens) (UniProt Q96QT4); experiment: Inhibition of human recombinant ChaK1 at 40 nM related to control ULK1
[10] = biological target: STE20-like serine/threonine-protein kinase (Homo sapiens) (UniProt Q9H2G2); experiment: Inhibition of human recombinant SLK at 15 nM related to control ULK1
[11] = biological target: Tyrosine-protein kinase ABL2 (Homo sapiens) (UniProt P42684); experiment: Inhibition of human recombinant ABL2 at 15 nM in presence of ATP by radiometric assay relative to control
Outline: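 Panel of 327 recombinant human kinases in radiometric activity assays, each screened in duplicate at a single inhibitor concentration; percent activity remaining relative to vehicle control, percent inhibition taken as 100 minus activity remaining.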

[12] = biological target: Tyrosine-protein kinase Lyn (Homo sapiens) (UniProt P07948); experiment: Inhibition of human recombinant LYN at 15 nM related to control ULK1
[13] = biological target: Protein kinase C delta type (Homo sapiens) (UniProt Q05655); experiment: Inhibition of human recombinant PKCd at 15 nM in presence of ATP by radiometric assay relative to control
Sequence of Protein kinase C delta type (Homo sapiens) (Q05655 whole entry, looked up): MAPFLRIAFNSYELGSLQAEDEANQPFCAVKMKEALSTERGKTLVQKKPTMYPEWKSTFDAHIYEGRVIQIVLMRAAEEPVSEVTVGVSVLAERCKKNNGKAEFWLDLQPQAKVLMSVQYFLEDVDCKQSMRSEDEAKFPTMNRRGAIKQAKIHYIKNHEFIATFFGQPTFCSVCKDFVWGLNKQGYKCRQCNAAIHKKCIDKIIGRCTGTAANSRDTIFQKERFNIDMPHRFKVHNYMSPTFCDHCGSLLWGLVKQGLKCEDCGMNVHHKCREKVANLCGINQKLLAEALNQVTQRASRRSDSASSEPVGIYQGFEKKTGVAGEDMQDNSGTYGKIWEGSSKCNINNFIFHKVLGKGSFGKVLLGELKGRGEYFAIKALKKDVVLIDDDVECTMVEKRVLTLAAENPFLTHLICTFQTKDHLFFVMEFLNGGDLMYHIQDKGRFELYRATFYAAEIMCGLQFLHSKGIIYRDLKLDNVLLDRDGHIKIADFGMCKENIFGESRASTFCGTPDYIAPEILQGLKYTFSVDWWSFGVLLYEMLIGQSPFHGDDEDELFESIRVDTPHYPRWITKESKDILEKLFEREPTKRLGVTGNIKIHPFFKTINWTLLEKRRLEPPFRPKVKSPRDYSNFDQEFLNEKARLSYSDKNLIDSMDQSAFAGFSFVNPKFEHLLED

Sequence of Tyrosine-protein kinase Lyn (Homo sapiens) (P07948 2-512 limits assumed): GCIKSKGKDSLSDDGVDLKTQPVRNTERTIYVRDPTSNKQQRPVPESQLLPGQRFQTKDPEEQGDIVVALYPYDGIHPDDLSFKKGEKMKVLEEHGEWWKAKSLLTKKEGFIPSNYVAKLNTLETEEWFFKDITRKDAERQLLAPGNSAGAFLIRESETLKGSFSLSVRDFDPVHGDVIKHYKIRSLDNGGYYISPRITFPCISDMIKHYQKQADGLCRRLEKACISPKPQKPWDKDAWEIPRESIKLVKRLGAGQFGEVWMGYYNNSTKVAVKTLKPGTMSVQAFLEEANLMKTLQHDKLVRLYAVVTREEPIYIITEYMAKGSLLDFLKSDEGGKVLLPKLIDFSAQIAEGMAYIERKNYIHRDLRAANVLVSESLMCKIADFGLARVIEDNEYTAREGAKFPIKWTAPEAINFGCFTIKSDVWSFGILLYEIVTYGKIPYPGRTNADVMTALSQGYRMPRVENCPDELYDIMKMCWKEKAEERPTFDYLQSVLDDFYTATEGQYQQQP
Sequence of Tyrosine-protein kinase ABL2 (Homo sapiens) (P42684 whole entry): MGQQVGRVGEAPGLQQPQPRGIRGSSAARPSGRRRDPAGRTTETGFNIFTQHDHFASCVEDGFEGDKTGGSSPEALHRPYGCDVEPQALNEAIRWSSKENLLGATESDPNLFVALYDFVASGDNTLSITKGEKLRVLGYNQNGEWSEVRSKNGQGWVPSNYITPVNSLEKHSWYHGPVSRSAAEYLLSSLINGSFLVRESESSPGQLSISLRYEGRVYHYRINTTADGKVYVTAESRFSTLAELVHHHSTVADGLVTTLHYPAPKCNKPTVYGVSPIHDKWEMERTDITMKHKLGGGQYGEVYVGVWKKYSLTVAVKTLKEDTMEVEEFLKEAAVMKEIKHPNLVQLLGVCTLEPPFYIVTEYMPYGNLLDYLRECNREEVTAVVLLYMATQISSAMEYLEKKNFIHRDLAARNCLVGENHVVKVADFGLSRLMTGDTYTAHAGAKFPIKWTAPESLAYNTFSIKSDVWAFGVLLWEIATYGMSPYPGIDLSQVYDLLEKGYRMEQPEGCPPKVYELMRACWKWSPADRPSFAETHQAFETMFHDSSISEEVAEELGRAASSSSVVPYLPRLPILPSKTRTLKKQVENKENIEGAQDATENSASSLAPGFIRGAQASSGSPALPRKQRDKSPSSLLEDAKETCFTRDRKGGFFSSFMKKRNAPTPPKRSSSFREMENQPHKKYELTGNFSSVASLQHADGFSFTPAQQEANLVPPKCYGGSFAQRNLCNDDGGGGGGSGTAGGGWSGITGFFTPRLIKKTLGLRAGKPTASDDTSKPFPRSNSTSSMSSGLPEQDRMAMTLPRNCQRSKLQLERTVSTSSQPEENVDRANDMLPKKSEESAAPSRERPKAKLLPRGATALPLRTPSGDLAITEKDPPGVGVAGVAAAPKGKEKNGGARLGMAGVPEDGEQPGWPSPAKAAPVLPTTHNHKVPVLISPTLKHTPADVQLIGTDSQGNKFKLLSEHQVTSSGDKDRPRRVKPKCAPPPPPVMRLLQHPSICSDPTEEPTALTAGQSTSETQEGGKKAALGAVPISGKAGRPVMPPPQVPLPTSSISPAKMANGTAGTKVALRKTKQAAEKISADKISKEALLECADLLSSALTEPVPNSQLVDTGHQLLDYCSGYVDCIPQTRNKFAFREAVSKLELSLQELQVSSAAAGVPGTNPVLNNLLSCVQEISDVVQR
Sequence of Ribosomal protein S6 kinase alpha-3 (Homo sapiens) (P51812 whole entry): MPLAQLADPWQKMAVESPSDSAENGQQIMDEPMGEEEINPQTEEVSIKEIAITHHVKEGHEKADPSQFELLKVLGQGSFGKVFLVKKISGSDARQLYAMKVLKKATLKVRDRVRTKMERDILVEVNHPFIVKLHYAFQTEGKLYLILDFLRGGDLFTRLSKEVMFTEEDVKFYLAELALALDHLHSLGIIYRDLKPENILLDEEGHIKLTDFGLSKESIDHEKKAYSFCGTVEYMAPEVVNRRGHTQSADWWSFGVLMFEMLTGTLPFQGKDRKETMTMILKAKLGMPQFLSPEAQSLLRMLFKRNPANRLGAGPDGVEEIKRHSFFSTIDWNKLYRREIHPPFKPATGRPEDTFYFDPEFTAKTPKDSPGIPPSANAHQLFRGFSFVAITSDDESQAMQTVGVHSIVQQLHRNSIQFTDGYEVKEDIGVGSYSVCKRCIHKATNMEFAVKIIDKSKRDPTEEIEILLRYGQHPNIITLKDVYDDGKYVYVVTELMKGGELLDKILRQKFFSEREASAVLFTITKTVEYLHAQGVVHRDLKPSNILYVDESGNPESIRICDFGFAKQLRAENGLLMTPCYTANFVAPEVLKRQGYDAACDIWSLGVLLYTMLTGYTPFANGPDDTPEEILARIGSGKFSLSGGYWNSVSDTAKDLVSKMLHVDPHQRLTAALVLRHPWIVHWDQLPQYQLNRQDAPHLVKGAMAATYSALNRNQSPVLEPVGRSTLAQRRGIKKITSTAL
Sequence of Ribosomal protein S6 kinase alpha-2 (Homo sapiens) (Q15349 whole entry): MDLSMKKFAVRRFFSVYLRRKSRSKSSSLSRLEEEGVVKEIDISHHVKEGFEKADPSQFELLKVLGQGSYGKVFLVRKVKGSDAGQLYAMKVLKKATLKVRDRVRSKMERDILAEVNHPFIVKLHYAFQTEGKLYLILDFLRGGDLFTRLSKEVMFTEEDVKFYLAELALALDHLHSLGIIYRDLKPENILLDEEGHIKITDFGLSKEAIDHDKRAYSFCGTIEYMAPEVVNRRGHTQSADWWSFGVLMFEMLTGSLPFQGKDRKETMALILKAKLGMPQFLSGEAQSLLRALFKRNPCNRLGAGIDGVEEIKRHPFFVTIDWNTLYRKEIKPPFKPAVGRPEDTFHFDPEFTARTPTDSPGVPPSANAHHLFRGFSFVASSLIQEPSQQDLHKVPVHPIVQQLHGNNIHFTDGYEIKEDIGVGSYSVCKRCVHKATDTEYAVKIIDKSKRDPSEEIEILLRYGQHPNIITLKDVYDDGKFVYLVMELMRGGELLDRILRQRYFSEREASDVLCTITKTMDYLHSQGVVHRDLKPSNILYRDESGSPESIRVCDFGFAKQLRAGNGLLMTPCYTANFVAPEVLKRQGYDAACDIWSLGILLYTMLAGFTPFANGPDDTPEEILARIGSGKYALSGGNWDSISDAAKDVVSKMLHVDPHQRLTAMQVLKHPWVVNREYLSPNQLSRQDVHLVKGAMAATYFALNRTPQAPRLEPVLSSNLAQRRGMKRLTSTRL
Sequence of Serine/threonine-protein kinase 26 (Homo sapiens) (Q9P289 2-416 limits assumed): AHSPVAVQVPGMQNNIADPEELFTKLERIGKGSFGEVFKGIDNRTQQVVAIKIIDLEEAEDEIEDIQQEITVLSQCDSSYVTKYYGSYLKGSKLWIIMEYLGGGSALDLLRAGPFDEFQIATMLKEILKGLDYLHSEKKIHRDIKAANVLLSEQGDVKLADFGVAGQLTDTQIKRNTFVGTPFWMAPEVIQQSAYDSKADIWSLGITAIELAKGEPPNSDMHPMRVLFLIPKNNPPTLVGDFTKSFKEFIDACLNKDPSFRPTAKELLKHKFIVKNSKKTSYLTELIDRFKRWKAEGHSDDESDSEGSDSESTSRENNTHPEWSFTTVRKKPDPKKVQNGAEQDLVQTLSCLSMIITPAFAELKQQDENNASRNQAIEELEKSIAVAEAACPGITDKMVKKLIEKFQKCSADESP
Sequence of Glycogen synthase kinase-3 alpha (Homo sapiens) (P49840 2-483 limits assumed): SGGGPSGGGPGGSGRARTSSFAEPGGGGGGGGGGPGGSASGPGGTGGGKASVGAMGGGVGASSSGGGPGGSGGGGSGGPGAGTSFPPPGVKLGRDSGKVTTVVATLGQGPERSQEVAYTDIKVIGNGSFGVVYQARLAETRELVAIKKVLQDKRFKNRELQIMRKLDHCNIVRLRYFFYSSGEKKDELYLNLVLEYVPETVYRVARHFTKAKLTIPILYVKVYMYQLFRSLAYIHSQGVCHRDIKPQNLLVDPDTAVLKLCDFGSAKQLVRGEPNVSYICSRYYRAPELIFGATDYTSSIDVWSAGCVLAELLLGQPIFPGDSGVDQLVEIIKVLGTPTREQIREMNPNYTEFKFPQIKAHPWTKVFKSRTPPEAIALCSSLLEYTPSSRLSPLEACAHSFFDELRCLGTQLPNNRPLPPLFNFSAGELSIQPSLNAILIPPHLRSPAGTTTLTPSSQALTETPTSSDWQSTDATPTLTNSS

inhibition [1]: 49%
inhibition [2]: 0%
fold change (FC) [3]: 0
inhibition [4]: 0%
fold change (FC) [5]: 0.5
SMILES: CNC(=O)c1ccccc1Oc1nc(Nc2cc(OC)c(OC)c(OC)c2)ncc1Br

inhibition [7]: 0%
inhibition [8]: 0%
fold change (FC) [9]: 0.01
SMILES: O=C(N[C@@H](C1CC1)C(F)(F)F)c1cc(-c2cnn3cc(-c4ccc(F)cc4)cnc23)cs1
inhibition [6]: 5%

fold change (FC) [10]: 0.25
inhibition [11]: 42%
fold change (FC) [12]: 0.22
inhibition [13]: 0%
SMILES: CC(C)[C@H](NC(=O)c1cc(-c2cnn3cc(-c4ccc(OCCN5CCCCC5)cc4)cnc23)cs1)C(F)(F)F
